These results are taken from article PMC12744601 (Infection and Drug Resistance, 2025).

The test system of the test is daptomycin-non-susceptible VRE strain (clinical DRE isolate). Put plainly: Minimum inhibitory concentration. It is filed as cell-based, Enterococcus faecium. In outline: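 Clinical daptomycin-non-susceptible VRE isolate from a bloodstream infection. Species identified by VITEK 2. […] Fosfomycin MIC by agar dilution and ceftaroline MIC by broth microdilution. Breakpoints per CLSI.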

Converted amounts (≈) assume the structure as drawn.

In general, MIC refers to the smallest concentration in the dilution series that meets the test's criterion for growth inhibition. In turn, `CCO/N=C(\C(=O)N[C@@H]1C(=O)N2C(C(=O)[O-])=C(Sc3nc(-c4cc[n+](C)cc4)cs3)CS[C@H]12)c1nsc(N)n1` [Ceftaroline, ceftaroline] returned an MIC (Enterococcus, VRE) above 8 µg/mL.

Consider `CCCCCCCCCC(=O)N[C@@H](Cc1c[nH]c2ccccc12)C(=O)N[C@H](CC(N)=O)C(=O)N[C@@H](CC(=O)O)C(=O)N[C@@H]1C(=O)NCC(=O)N[C@@H](CCCN)C(=O)N[C@@H](CC(=O)O)C(=O)N[C@H](C)C(=O)N[C@@H](CC(=O)O)C(=O)NCC(=O)N[C@H](CO)C(=O)N[C@@H]([C@H](C)CC(=O)O)C(=O)N[C@@H](CC(=O)c2ccccc2N)C(=O)O[C@@H]1C` [Daptomycin, daptomycin], for which the MIC (broth microdilution, cation-adjusted Mueller-Hinton broth supplemented with 50 mg/mL calcium, clinical DRE isolate) is 8 µg/mL (≈ 4.94 µM).

With `C[C@@H]1O[C@@H]1P(=O)(O)O` [Fosfomycin, fosfomycin], under “Enterococcus, VRE”, the MIC came to 128 µg/mL (≈ 927 µM).

Compound `CN[C@H](CC(C)C)C(=O)N[C@H]1C(=O)N[C@@H](CC(N)=O)C(=O)N[C@H]2C(=O)N[C@H]3C(=O)N[C@H](C(=O)N[C@H](C(=O)O)c4cc(O)cc(O)c4-c4cc3ccc4O)[C@H](O)c3ccc(c(Cl)c3)Oc3cc2cc(c3O[C@@H]2O[C@H](CO)[C@@H](O)[C@H](O)[C@H]2O[C@H]2C[C@](C)(N)[C@H](O)[C@H](C)O2)Oc2ccc(cc2Cl)[C@H]1O` [vancomycin] registered an MIC (Sensititre GPN3F system, clinical DRE isolate) above 128 µg/mL.
